Most compounds without a hit are left out; they make up all but 3.1% or so of the library.
OX1R antag-1 = OX1R (human) antagonism; 330,000 tested, 1.8% active; OX1R-expressing cells, FRET antagonist read-out; inhibition, % at 6.6 µM; in the data active = inhibition mostly above about 38%, no sharp cut-off; inactive = mostly below about 40%;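 also: 0% = agonist challenge alone and 100% = reference antagonist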
Target sequence (O43613 whole entry, looked up): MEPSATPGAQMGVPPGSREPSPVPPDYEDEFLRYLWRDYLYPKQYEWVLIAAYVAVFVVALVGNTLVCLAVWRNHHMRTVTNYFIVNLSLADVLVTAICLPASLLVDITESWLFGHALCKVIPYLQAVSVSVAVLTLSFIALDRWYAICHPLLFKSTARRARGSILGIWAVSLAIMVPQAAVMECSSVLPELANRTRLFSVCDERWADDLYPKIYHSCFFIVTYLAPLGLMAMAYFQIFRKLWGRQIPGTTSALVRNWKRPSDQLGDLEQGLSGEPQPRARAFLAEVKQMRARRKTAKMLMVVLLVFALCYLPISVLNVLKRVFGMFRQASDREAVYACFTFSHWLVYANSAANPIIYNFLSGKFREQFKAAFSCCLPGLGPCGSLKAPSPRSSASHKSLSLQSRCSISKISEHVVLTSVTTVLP
OX1R antag-2 = blocks the human orexin 1 receptor. CHO/OX1R cells, Fluo-8 calcium fluorescence, orexin A. inhibition, % at 5 µM. 330,000 tested, 0.43% active;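 active = inhibition above its plate's threshold, mean inhibition of all tested compounds on the plate plus 3 SD, cut at about 37% in these data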;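 also: 0% = orexin A challenge wells and 100% = SB-334867-A antagonist wells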
GPR7 antag = human neuropeptides B/W receptor 1 antagonism. inhibition, % at 4.4 µM. P48145. 290,000 tested, 1.1% active. GPR7-expressing cells, fluorescence antagonist assay; in the data active = inhibition above about 16%, passing the limit was not always enough;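 also: cells stimulated with the agonist NPW; 0% = agonist with vehicle and 100% = vehicle without agonist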
CHO parental Ca = counter-screen: ATP calcium response change in parental CHO cells; inhibition, % at 5.6 µM; parental CHO-K1, ATP-induced calcium, Fluo-8 fluorescence; 330,000 tested, 0.63% active;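 active = inhibition above that plate's mean sample inhibition plus 3 SD, cut at about 26% in these data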;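 also: 0% = ATP-challenged DMSO wells and 100% = DMSO wells without ATP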
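Material: parental CHO cells / Compound: single nominal dose of 5.6 µM per compound / Signal: Fluo-8 fluorescence / Replicates: singlicate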
GalR3 antag = blocks the human galanin receptor 3; HEK293 GalR3-CNG cAMP membrane potential fluorescence; galR3 body fused to GalR1 C-terminus; inhibition, % at 3 µM; 360,000 tested, 0.44% active; AID 651719;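 active = inhibition above the screen-wide average plus 3 SD, cut at about 13% in these data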;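 also: forskolin and galanin both at EC90 stimulate the cells; cAMP rise reported by CNG channel membrane potential dye signal; 0% = forskolin plus galanin with DMSO and 100% = forskolin alone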
GalR3 antag conf = GalR3 (human) antagonism, confirmation. shares compounds with GalR3 antag. HEK293 GalR3 CNG cAMP biosensor, membrane potential fluorescence; galR3 fused to GalR1 carboxy tail; challenged with forskolin and galanin at EC90. inhibition, % at 3 µM. 1,600 tested, 59% active;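 active = inhibition above the primary screen's cutoff, the mean inhibition of all screened compounds plus 3 SD, cut at about 13% in these data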;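 also: 0% = forskolin plus galanin and 100% = forskolin alone with DMSO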
CNG parental = counter-screen for GalR3 antagonists: nonspecific agonists in parental HEK-CNG cells | shares compounds with GalR3 antag | HEK293-CNG parental cells, cAMP membrane potential fluorescence; normalised: DMSO wells 0%, forskolin wells 100% | activation, % at 3 µM | 1,600 tested, 10% active | AID 652268; in the data active = activation above about 1.3%
The depositor's hits bear a star; · = no result given.

SMILES	OX1R antag-1	OX1R antag-2	GPR7 antag	CHO parental Ca	GalR3 antag	GalR3 antag conf	CNG parental
CCOc1ncccc1C(=O)Nc1ccc(S(=O)(=O)N2CC(C)CC(C)C2)cc1 (stereo unspecified)	2.0	-18.0	·	-16.9	-5.2	·	·
COc1cccc(CN(C)C(=O)CNC(=O)c2ccc(-c3ccccc3)cc2)c1OC	16.0	-15.5	15.2	-14.9	53.3*	116.1*	-0.9
CCN(CC)c1ccc(C(=C2C=CC(=[N+](CC)CC)C=C2)c2ccc(N(CC)CC)cc2)cc1	·	·	·	·	32.5*	35.6*	-3.6
O=c1c(-c2ccc(Cl)cc2)[n+]([O-])c2ccccc2n1OCc1ccccn1	7.6	-1.2	-3.9	-4.1	-6.0	·	·
O=C1OCc2ccc(NC(=O)c3sccc3Cl)cc21	29.4	-10.6	-10.7	-1.7	15.1*	6.8	0.1
Cc1cc(NC(=O)c2nn(C)c(C)c2Br)no1	23.6	-4.4	-12.5	-4.2	0.8	·	·
O=C1CC2c3cc(-c4cc5ccccc5o4)ccc3CCN2C(=O)CN1Cc1ccccc1 (stereo unspecified)	·	·	·	·	8.7	·	·
CC(OC(=O)CCN=C1NS(=O)(=O)c2ccccc21)C(=O)Nc1ccc(S(N)(=O)=O)cc1 (stereo unspecified)	-3.5	9.2	·	1.9	-0.9	·	·
COc1ccc(NS(=O)(=O)c2ccc(-c3coc(C)n3)cc2)cc1OC	26.9	38.9	18.3	50.3*	85.4*	100.1*	0.0
Cc1cc(=O)[nH]c(SCC(=O)c2ccc(F)c(C)c2)n1	2.3	-1.4	-4.4	-16.8	-9.0	·	·
CC1CCC2C(=O)N(c3ccc(Cc4ccncc4)cc3)C(=O)C2C1 (stereo unspecified)	19.3	2.9	9.2	25.1	91.0*	109.2*	-0.5
COc1ccc(-c2csc(NC(=O)c3cc(=O)c4ccccc4o3)n2)cc1OC	8.2	-14.7	-19.0	-9.7	-4.4	·	·
CCCn1c(SCC(=O)N(CC)CC)nnc1-c1ccncc1	15.1	-14.9	10.8	-8.5	0.1	·	·
COc1cc(/C=C/C(=O)O)ccc1O	13.1	-2.6	·	-2.5	-6.7	·	·
COc1ccccc1C(=O)N1CCC2CCN(C(=O)c3ccccc3)C2C1 (stereo unspecified)	·	·	·	·	-5.5	·	·
COc1ccccc1N(CC(=O)NCCSCc1ccccc1)S(C)(=O)=O	-4.6	-19.9	6.6	-5.5	-7.5	·	·
CCOC(=O)C(=CNc1cc(Cl)c(-c2ccco2)c(Cl)c1)C(=O)OCC	2.2	-46.1	-7.0	-43.0	-4.2	·	·
O=C(NNC(=O)c1cccnc1)Nc1cccc(Cl)c1Cl	11.0	1.5	0.5	0.0	-9.6	·	·
Nc1cc(=O)[nH]c(SCC(=O)NCC2CCCO2)n1 (stereo unspecified)	13.7	-0.6	5.2	-5.9	12.8*	-4.4	0.2
CC(C)C[C@H](NC(=O)c1nc[nH]c1C(=O)NC1CCN(C(=O)OC(C)(C)C)CC1)C(=O)OC(C)(C)C	7.9	-37.1	-33.9	-41.5	-6.6	·	·
Cc1cccc(OCCCN2CCC(C(O)(c3ccccc3)c3ccccc3)CC2)c1	·	·	·	·	-9.8	·	·
COc1ccc(C/C(N)=N/OC(C)=O)cc1OC	6.2	-5.8	-7.2	0.1	-4.0	·	·
O=C(Nc1ccc(Cc2ccncc2)cc1)c1ccc(S(=O)(=O)N2CCCC2)cc1	·	·	10.7	·	72.7*	94.2*	-0.2
O=[N+]([O-])c1c(Nc2ccccc2O)cc(Cl)c2nonc12	·	·	22.2	·	39.8*	40.5*	0.3
CCN(CC)S(=O)(=O)c1cccc(N=NC2=C(O)CCCC2=O)c1	11.9	-16.9	-8.9	-2.4	7.5	·	·
O=C1C(C=NC2CC2)=C(O)c2ccccc21	28.9	-21.4	0.7	-7.7	13.5*	3.6	0.1
N=c1n(CCN2CCCC2)c2ccccc2n1CC(O)c1ccco1 (stereo unspecified)	3.5	3.5	-11.2	0.1	-0.3	·	·

From PubChem
